Results published in ChEMBL document CHEMBL1138275, “Activity of sulfonium bisphosphonates on tumor cell lines” (J Med Chem, 2007).

How the values were obtained:
[1] = test system: NCI-H460; experiment: Growth inhibition of human NCI-H460 cells after 4 days by MTT assay; format: functional, cell-based; conditions: NCI-H460, 96 h
Method in brief: (§1)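 Cell lines from NCI, grown in RPMI-1640 with 2 mM L-glutamine and 10% FBS at 37 °C, 5% CO2, 100% humidity. Aqueous 0.01 M stocks, half-log serial dilutions in medium, typically 316 µM to 10 nM. 5000 cells/well exposed 4 days. MTT added for 2 h, detergent lysis, overnight dark at room temperature, A600 read. IC50 from rectangular hyperbolic fit of percent inhibition.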

[2] = test system: MCF7; experiment: Growth inhibition of human MCF7 cells after 4 days by MTT assay; format: functional, cell-based; conditions: MCF7, 96 h
[3] = test system: SF-268; experiment: Growth inhibition of human SF268 cells after 4 days by MTT assay; format: functional, cell-based; conditions: SF-268, 96 h; method in brief: as §1
[4] = molecular target: T1, Farnesyl pyrophosphate synthase (Homo sapiens, UniProt P14324); experiment: Inhibition of human FPPS
T1 sequence (P14324 whole entry): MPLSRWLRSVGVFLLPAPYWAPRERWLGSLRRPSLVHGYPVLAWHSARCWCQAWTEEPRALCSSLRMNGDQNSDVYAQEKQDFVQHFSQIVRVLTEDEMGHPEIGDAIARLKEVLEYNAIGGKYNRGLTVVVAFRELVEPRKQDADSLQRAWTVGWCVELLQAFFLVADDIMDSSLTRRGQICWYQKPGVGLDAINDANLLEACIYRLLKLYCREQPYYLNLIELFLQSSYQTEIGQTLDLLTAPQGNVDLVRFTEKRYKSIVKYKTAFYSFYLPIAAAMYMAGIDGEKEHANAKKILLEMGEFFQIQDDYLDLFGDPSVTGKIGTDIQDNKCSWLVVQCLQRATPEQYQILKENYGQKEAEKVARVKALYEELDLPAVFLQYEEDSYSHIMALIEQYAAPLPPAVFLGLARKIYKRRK

IC50 ([1]; read-out: IC50) [µM]	IC50 ([1]; read-out: pIC50 (converted)) [µM]	IC50 ([2]; read-out: IC50) [µM]	IC50 ([2]; read-out: pIC50 (converted)) [µM]	IC50 ([4]; read-out: IC50) [µM]	IC50 ([4]; read-out: pIC50 (converted)) [µM]	SMILES	IC50 ([3]; read-out: IC50) [µM]	IC50 ([3]; read-out: pIC50 (converted)) [µM]
1.41	1.26	1.12	1	45.6		CCCCCCCCCCCCCCCC[S+](C)CC(P(=O)([O-])O)P(=O)(O)O (stereo unspecified)	1.08	1
66.1	63.1	105	100			C[S+](CCCc1ccccc1)CCC(O)(P(=O)([O-])O)P(=O)(O)O (stereo unspecified)	65.9	63.1
0.21	0.2					CCCCCCCCCCCC[S+](C)CC(P(=O)([O-])O)P(=O)(O)O (stereo unspecified)	0.29	0.316
759	794	813	794			CCC[S+](C)CCC(O)(P(=O)([O-])O)P(=O)(O)O (stereo unspecified)	714	631
47.9	50.1	45.7	50.1			C[S+](CCCCc1ccccc1)CC(P(=O)([O-])O)P(=O)(O)O (stereo unspecified)	43.9	39.8
13.8	12.6	17.8	15.8			C[S+](CCCc1ccccc1)CC(O)(P(=O)([O-])O)P(=O)(O)O (stereo unspecified)	10.7	10
151		184				C[S+](CCCOc1ccccc1)CCC(O)(P(=O)([O-])O)P(=O)(O)O (stereo unspecified)	171	
126	126	100	100			O=P([O-])(O)C(O)(C[S+]1CCCC1)P(=O)(O)O (stereo unspecified)	101	100
23.4	25.1	21.4	20			C[S+](CCCCCc1ccccc1)CC(P(=O)([O-])O)P(=O)(O)O (stereo unspecified)	17.9	15.8
12.3	12.6	21.4	20			CCCCCCCC[S+](C)CC(P(=O)([O-])O)P(=O)(O)O (stereo unspecified)	14.7	15.8
3.4		2.8				CCCCCCCCCCCCC[S+](C)CC(P(=O)([O-])O)P(=O)(O)O (stereo unspecified)	3.1	
83.2	79.4	95.5	100			O=P([O-])(O)C(C[S+]1CCCC1)P(=O)(O)O (stereo unspecified)	87.8	79.4
209	200	302	316			O=P([O-])(O)C(O)(C[S+]1CCCCC1)P(=O)(O)O (stereo unspecified)	240	251
128		224		1.08		CCCCC[S+](C)CC(P(=O)([O-])O)P(=O)(O)O (stereo unspecified)	189	
55	50.1	57.5	63.1			C[S+](CCCc1ccccc1)CC(P(=O)([O-])O)P(=O)(O)O (stereo unspecified)	48.6	50.1
0.48	0.501	11	10	8.47		CCCCCCCCCCCCCC[S+](C)CC(P(=O)([O-])O)P(=O)(O)O (stereo unspecified)	0.88	0.794
200	200	389	398			CCCCC[S+](C)CCC(O)(P(=O)([O-])O)P(=O)(O)O (stereo unspecified)	196	200
245	251	339	316			O=P([O-])(O)C(O)(CC[S+]1CCC(c2ccccc2)C1)P(=O)(O)O (stereo unspecified)	264	251
183		251				C[S+](CCc1ccccc1)CCC(O)(P(=O)([O-])O)P(=O)(O)O (stereo unspecified)	198	
355	316	513	501			O=P([O-])(O)C(O)(CC[S+]1CCCCC1)P(=O)(O)O (stereo unspecified)	431	398
3.7		14.2				CCCCCCCCCCC[S+](C)CC(P(=O)([O-])O)P(=O)(O)O (stereo unspecified)	3.7	
158	158	195	200			O=P([O-])(O)C(O)(CC[S+]1CCCC1)P(=O)(O)O (stereo unspecified)	129	126
16.6	15.8	93.3	100			C[S+](CCCOc1ccccc1)CC(O)(P(=O)([O-])O)P(=O)(O)O (stereo unspecified)	34.5	31.6
1.15	1.26	0.95	1	27.4	0.251	CCCCCCCCCCCCCCCCCCCC[S+](C)CC(P(=O)([O-])O)P(=O)(O)O (stereo unspecified)	1.49	1.58
1.23	1.26	1.41	1.26	7.45		CCCCCCCCCCCCCCCCCC[S+](C)CC(P(=O)([O-])O)P(=O)(O)O (stereo unspecified)	1.71	1.58
74.1	79.4	162	158			CCC[S+](C)CC(O)(P(=O)([O-])O)P(=O)(O)O (stereo unspecified)	96.1	100
95.1		258		9		C[S+](C)CCC(O)(P(=O)([O-])O)P(=O)(O)O (stereo unspecified)	100	
25.7	25.1	32.4	31.6			CCCCCCCC[S+](C)CCC(O)(P(=O)([O-])O)P(=O)(O)O (stereo unspecified)	20.3	20

SMILES	IC50 ([1]; read-out: IC50) [µM]	IC50 ([1]; read-out: pIC50 (converted)) [µM]	IC50 ([2]; read-out: IC50) [µM]	IC50 ([2]; read-out: pIC50 (converted)) [µM]	IC50 ([4]; read-out: IC50) [µM]	IC50 ([4]; read-out: pIC50 (converted)) [µM]	IC50 ([3]; read-out: IC50) [µM]	IC50 ([3]; read-out: pIC50 (converted)) [µM]
C[S+](C)CC(O)(P(=O)([O-])O)P(=O)(O)O (stereo unspecified)	191	200	200	200	1.03		171	158
CCCCCCCCCC[S+](C)CC(P(=O)([O-])O)P(=O)(O)O (stereo unspecified)	0.32	0.316	0.62	0.631	0.24		0.37	0.398
CCC[S+](C)CC(P(=O)([O-])O)P(=O)(O)O (stereo unspecified)	95.5	100	240	251	0.53		223	200
